In article PMC7125971 (European Journal of Medicinal Chemistry, 2015):
“Also recorded” adds a separate entry of the source.

Key:
[1] = test system: 3T3 cells (embryonal murine fibroblasts); assay: Cytotoxic effects on embryonal murine fibroblasts 3T3; assay type: cell-based, mouse
Outline: (§1)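 Cells grown as monolayers in DMEM with 10% FBS, 2 mM L-glutamine, 100 U/ml penicillin and 100 μg/ml streptomycin at 37 °C, 5% CO2. 5000 cells/well seeded on day 0. Compound added in five 10-fold dilutions (0.01–100 μM); final DMSO ≤0.1%. Cells incubated 72 h, then MTT; absorbance converted to percentage growth vs same-plate untreated controls. Quadruplicate points in three experiments; ANOVA with Tukey post-hoc test.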

[2] = test system: HeLa cells (cervical carcinoma); assay: Antiproliferative assay; assay type: cell-based, human
Outline: as §1

[3] = test system: all tested malignant cell lines; assay: Cytostatic activity on the whole panel of malignant cell lines; assay type: cell-based
Outline: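 Malignant lines HeLa, SW620, MiaPaCa-2, HepG2 and CFPAC-1 grown as monolayers in DMEM with 10% FBS at 37 °C, 5% CO2. Plated at 5000 cells/well and exposed 72 h to five 10-fold dilutions (0.01–100 μM), with DMSO ≤0.1%. Growth read by MTT and converted to percentage growth by NIH formulas. Quadruplicate points in three experiments; ANOVA with Tukey post-hoc test.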

[4] = test system: Para-influenza-3 virus; assay: organism not typed; assay type: cell-based; conditions: Vero, read-out: EC50 Para-influenza-3 virus
[5] = test system: Reovirus-1; assay: organism not typed; assay type: cell-based; conditions: Vero, read-out: EC50 Reovirus-1
[6] = test system: human cytomegalovirus (HCMV); assay: Anti-HCMV activity in HEL cells, strain not told apart in the statement; assay type: cell-based; conditions: compared to compound 3
[7] = test system: Crandell-Rees feline kidney cells (CRFK)
[8] = test system: Madin Darby canine kidney (MDCK) cells
[9] = test system: human embryonic lung cells (HEL); assay: Cytostatic activity; assay type: cell-based
Outline: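 HEL cells seeded at 5 × 10^3 cells/well and allowed to proliferate 24 h. Medium with varying compound concentrations then added, and cells incubated 3 days at 37 °C. Cell number counted by Coulter counter. CC50 (50% reduction in proliferation vs untreated controls) read from plots of cell number (% of control) against concentration.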

[10] = test system: African green monkey kidney epithelial cells (Vero); conditions: alteration of normal cell morphology, listed as C00010
[11] = test system: Punta Toro virus; assay: microbe, parasite or virus in culture; assay type: cell-based; conditions: Vero, read-out: EC50 Punta Toro virus

Row | SMILES | cytotoxic effects on 3T3 cells (in words) [1] | cytostatic activity on the malignant cell line panel (in words) [3] | EC50 [5] [µM] | further results
1 | O=C1O/C(=C\Cn2cnc3cncc(Br)c32)C(OCc2ccccc2)=C1OCc1ccccc1 [Compound 1, 3,4-di-O-benzyl-5-(9-(3-bromo-1H-imidazo[4,5-c]pyridine-9-yl)ethylidene)furan-2(5H)-one] | low cytotoxic effects; also recorded: moderate or low cytotoxic effects | weak and nonselective antiproliferative activity | – | activity / cytostatic effects on HeLa cells (in words) [2]: moderate activity
2 | O=C1O/C(=C\Cn2cc(I)c3c(Cl)ncnc32)C(OCc2ccccc2)=C1OCc1ccccc1 [Compound 10, 3,4-di-O-benzyl-5-(9-(6-chloro-7-iodo-7H-pyrrolo[2,3-d]pyrimidine-9-yl)ethylidene)furan-2(5H)-one] | – | no marked cytostatic nor antiviral activities | – | –
3 | O=C1NC(O)(/C=C\n2cc(I)c3c(Cl)ncnc32)C(OCc2ccccc2)=C1OCc1ccccc1 (centres unmarked) [Compound 12, 3,4-di-O-benzyl-5-(9-(6-chloro-7-iodo-7H-pyrrolo[2,3-d]pyrimidine-9-yl)-vinyl)-5-hydroxy-1H-pyrrolo-2(5H)-one] | moderate or low cytotoxic effects | weak and nonselective antiproliferative activity; also recorded: no marked cytostatic nor antiviral activities | – | –
4 | Nc1ncnc2c1ncn2C[C@H](O)CO [(S)-DHPA, (S)-9-(2,3-dihydroxypropyl)adenine, reference compound] | – | – | > 250 | EC50 [4]: > 250 µM
5 | O=C1O/C(=C\Cn2cnc3cc[nH]c3c2=O)C(OCc2ccccc2)=C1OCc1ccccc1 [Compound 14, 3,4-di-O-benzyl-5-(1-(3H-pyrrolo[3,2-d]pyrimidine-4(5H)-one-1-yl)ethylidene)furan-2(5H)-one] | without cytotoxic effects | – | – | –
6 | O=C1O/C(=C\Cn2cnc3c(Cl)c(F)nc(F)c32)C(O)=C1O [Compound 8, 5-(2-(7-chloro-4,6-difluoro-3H-imidazo[4,5-c]pyridine-3-yl)ethylidene)-3,4-dihydroxyfuran-2(5H)-one] | – | – | – | anti-HCMV activity (in words) [6]: loss of anti-HCMV activity
7 | Nc1nc(F)c(Cl)c2c1ncn2CCC1(O)NC(=O)C(OCc2ccccc2)=C1OCc1ccccc1 (centres unmarked) [Compound 7, 5-(9-(6-amino-3-chloro-2-fluoro-1H-imidazo[4,5-c]pyridine-9-yl)ethyl)-3,4-di-O-benzyl-5-hydroxy-1H-pyrrolo-2(5H)-one] | – | – | – | anti-HCMV activity (in words) [6]: lost anti-HCMV activity; also recorded: loss of anti-HCMV activity
8 | O=C1O/C(=C\Cn2cnc3c(Cl)c(F)nc(F)c32)C(OCc2ccccc2)=C1OCc1ccccc1 [Compound 3, 3,4-di-O-benzyl-5-(7-(3-chloro-2,6-difluoro-1H-imidazo[4,5-c]pyridine-7-yl)ethylidene)furan-2(5H)-one] | did not show any cytostatic effects | – | > 20 | EC50 [4]: > 20 µM; cytostatic effects on CRFK cells (in words) [7]: did not show any cytostatic effects; activity / cytostatic effects on HeLa cells (in words) [2]: did not show any cytostatic effects; cytostatic effects on MDCK cells (in words) [8]: did not show any cytostatic effects; cytotoxic effects on HEL cells (in words) [9]: without cytotoxic effects; also recorded: did not show any cytostatic effects
9 | O=C1O/C(=C\Cn2cnc3c(F)nc(F)c(Cl)c32)C(OCc2ccccc2)=C1OCc1ccccc1 [Compound 2, 3,4-di-O-benzyl-5-(9-(3-chloro-2,6-difluoro-1H-imidazo[4,5-c]pyridine-9-yl)ethylidene)furan-2(5H)-one] | – | – | > 20 | EC50 [4]: > 20 µM; MCC [10]: ≥20 µM; activity / cytostatic effects on HeLa cells (in words) [2]: no cytostatic effects
10 | NC(=O)c1ncn([C@@H]2O[C@H](CO)[C@@H](O)[C@H]2O)n1 [Ribavirin, reference compound] | – | – | > 250 | EC50 [11]: 150 ± 141 µM
11 | O=C1NC(O)(CCn2cnc3cncc(Br)c32)C(OCc2ccccc2)=C1OCc1ccccc1 (centres unmarked) [Compound 6, 3,4-di-O-benzyl-5-(9-(3-bromo-1H-imidazo[4,5-c]pyridine-9-yl)ethyl)-5-hydroxy-1H-pyrrolo-2(5H)-one] | moderate or low cytotoxic effects | weak and nonselective antiproliferative activity | – | –
